Experimental data taken from PMC4755300 (European journal of medicinal chemistry, 2015).

What was measured:
[1] = biological target: human σ1 receptors in MCF7σ1 cells (Homo sapiens, UniProt Q99720); assay: Flow cytometry displacement of fluorescent tracers 5 or 6 in MCF7σ1 cells; assay type: binding; settings: for effect on fluorescent signal by tracers 5 and 6 (100 nM): MCF7σ1 cells, masking compound at 10 µM; for concentration at which the cellular fluorescence signal reaches a plateau: MCF7 cell lines, 45 and 75 min incubation, flow cytometry
Chain of human σ1 receptors in MCF7σ1 cells (Q99720 whole entry): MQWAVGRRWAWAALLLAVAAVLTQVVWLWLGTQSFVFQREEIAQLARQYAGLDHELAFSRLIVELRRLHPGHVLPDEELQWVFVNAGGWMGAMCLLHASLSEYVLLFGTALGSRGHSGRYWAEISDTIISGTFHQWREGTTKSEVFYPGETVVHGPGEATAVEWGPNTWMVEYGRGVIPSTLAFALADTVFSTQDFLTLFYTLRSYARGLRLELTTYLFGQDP

MCF7wt cells = assay: Flow cytometry of fluorescent tracers 5 or 6 in MCF7wt cells; assay type: cell-based, human; settings: masking compound at 10 µM
Method in brief: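 Parental MCF7 cells were grown in high-glucose DMEM with 10% FBS and 1% penicillin-streptomycin at 37 °C. […] Cells were washed twice in PBS, detached 10 min at 37 °C, pelleted and resuspended in PBS. Flow cytometry used a 530 nm band pass filter, 50,000 events per analysis.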

[2] = Fluorescence spectroscopy; assay type: physicochemical; settings: with respect to quinine sulfate
Method in brief: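 Excitation and emission spectra were recorded on the free base in EtOH (per table footnote) or in CHCl3. Fluorescence quantum yield was calculated relative to quinine sulfate.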

σ1 receptor = σ1 receptor (Cavia porcellus, UniProt Q60492); assay: σ1 receptor radioligand competition binding; set-up: species or system guinea pig; settings: for σ1 versus σ2 receptor selectivity: ratio of σ2 and σ1 Ki
Chain of σ1 receptor (Q60492 whole entry): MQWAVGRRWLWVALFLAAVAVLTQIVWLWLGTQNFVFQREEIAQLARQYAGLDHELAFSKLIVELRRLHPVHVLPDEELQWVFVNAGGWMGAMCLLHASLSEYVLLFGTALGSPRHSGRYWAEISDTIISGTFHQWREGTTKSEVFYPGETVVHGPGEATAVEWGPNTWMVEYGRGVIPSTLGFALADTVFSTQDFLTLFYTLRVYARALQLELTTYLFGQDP

σ2 receptor = biological target: T1, σ2 receptor (Rattus norvegicus, UniProt Q5U3Y7); assay: σ2 receptor radioligand competition binding, [3H]-DTG with 1 µM
T1 sequence (Q5U3Y7 1-176): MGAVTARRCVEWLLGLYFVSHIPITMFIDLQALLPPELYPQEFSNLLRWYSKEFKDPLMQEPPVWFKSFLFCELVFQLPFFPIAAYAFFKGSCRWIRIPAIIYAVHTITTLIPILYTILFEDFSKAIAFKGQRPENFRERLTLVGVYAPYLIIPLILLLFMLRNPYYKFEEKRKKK

ARPE19 cells [3] = assay: MTT cell viability assay, paraquat toxicity in ARPE19 cells; assay type: cell-based, human; settings: 1 mM paraquat, 24 h
ARPE19 cells [4] = assay: Confocal imaging of ARPE19 cells labeled with compound 9; assay type: cell-based, human; settings: PB190 100 µM pretreatment 40 min
Method in brief: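 ARPE19 cells were grown in DMEM with 10% FBS and 1% penicillin-streptomycin under 5% CO2. Treatment and imaging were done in HBSS. Control wells were pretreated with PB190 100 µM for 40 min. Cells then received test compound 0.5 µM for 40 min and were rinsed twice in HBSS. Laser confocal imaging used a 60X oil objective, excitation 408 nm and emission detection 525 nm.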

| Structure (SMILES) | effect on fluorescent signal by tracers 5 and 6 (100 nM) [1] | effect on fluorescent signal by tracers 5 or 6 (100 nM) (MCF7wt cells) | concentration at which the cellular fluorescence signal reaches a plateau [1] [nM] | QY CHCl3 (fluorescence quantum yield) [2] | QY EtOH (fluorescence quantum yield) [2] | σ1 versus σ2 receptor selectivity (σ1 receptor) [fold] | further results |
| --- | --- | --- | --- | --- | --- | --- | --- |
| CC(C)=CCN1CC[C@]2(C)c3cc(O)ccc3C[C@H]1[C@H]2C [(+)-Pentazocine, reference compound] | strongly decreased | no change | – | – | – | – | – |
| CC1CCN(CCCCC2CCCc3cc(OCCCCCCN4C(=O)c5ccc(N(C)C)cc5C4=O)ccc32)CC1 (stereo not drawn) [Compound 5, 5-(Dimethylamino)-2-(6-((5-(4-(4-methylpiperidin-1-yl)butyl)-5,6,7,8-tetrahydronaphthalen-2-yl)oxy)hexyl)isoindoline-1,3-dione] | – | – | 100 | 0.5 | 0.02 | 10 | – |
| CC1CCN(CCCCc2cccc3cc(OCCCCCCN4C(=O)c5ccc(N(C)C)cc5C4=O)ccc23)CC1 [Compound 6, 5-(Dimethylamino)-2-{6-[(5-(4-(4-methylpiperidin-1-yl)butyl)naphthalen-2-yl)oxy]hexyl}isoindole-1,3-dione] | – | – | 100 | 0.4 | 0.02 | 10 | decrease of σ2 affinity in comparison to the lead compound (σ2 receptor; 6 vs PB212): 2.5 fold |
| CN(C)c1ccc2c(c1)C(=O)N(CCCCCCOc1cccc3c1CCCC3CCC(=O)N1CCN(C3CCCCC3)CC1)C2=O (stereo not drawn) [Compound 9, 2-(6-((5-(3-(4-Cyclohexylpiperazin-1-yl)-3-oxopropyl)-5,6,7,8-tetrahydronaphthalen-1-yl)oxy)hexyl)-5-(dimethylamino) isoindole-1,3-dione] | – | – | – | 0.4 | 0.02 | 3 | cytoprotection against paraquat-mediated toxicity (MTT viability) (ARPE19 cells [3]): protects against such toxicity; Ki (σ2 receptor): 38.4 ± 10.9 nM; σ2 receptor affinity higher than that of the lead compound (σ2 receptor; 9 vs 1): 5 fold; Ki (σ1 receptor): 13.1 ± 5.02 nM |
| COc1cc2c(cc1OC)CN(CCCN1CCc3c(OC)cccc3C1=O)CC2 [Compound 10, 2-(3-(6,7-dimethoxy-3,4-dihydroisoquinolin-2(1H)-yl)propyl)-5-methoxy-3,4-dihydroisoquinolin-1(2H)-one, reference compound] | only slightly decreased | no change | – | – | – | – | – |
| COc1ccc2c(c1)CCCC2CCCCN1CCC(C)CC1 (stereo not drawn) [PB190, 4-methyl-1-[4-(6-methoxy-1,2,3,4-tetrahydronaphthalen-1-yl)butyl]piperidine] | – | – | – | – | – | – | effect on labeling by compound 9 when cells prelabeled (ARPE19 cells [4]): Lower intensity of labeling |
